# This sample holds only a part of the variants without activity.
# B1: tRNA (parent)
# chain: GUUCCGUUGGCGUAAUGGUAACGCGUCUCCCUCCUAAGGAGAAGACUGCGGGUUCGAGUCCCGUACGGAACG
# Variants of: B1
# Test: yeast fitness relative to wild type (ratio to wild type); higher = fitter; tRNA-Arg(CCU), competitive growth, 37 C, YPD
# In short: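 Variants of the tRNA-Arg(CCU) gene, chemically synthesised with a 3% per-site mutation rate at 69 sites, were placed at the native genomic locus in Saccharomyces cerevisiae. The pooled strains were competed in YPD at 37°C for 24 hours in six parallel replicates. Gene amplicons from the start population and from each end population were read by 100-nucleotide paired-end sequencing. Darwinian fitness relative to wild type came from changes in genotype frequencies; genotypes needed ≥ 100 starting reads, and estimates < 0.5 were set to 0.5.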
row,Variant,yeast fitness
1,GUUCCGUUGGCGUAAACGUAACGCGUCUCCCUCCUAAGGAGAUGCAUGCGGGUUCGAGUCUCGUACGGAACG [U16A G17C A43U A45C C46A C61U],≤ 0.5
2,GUUCCGUUGGCGUAAAGGUAACGCGUCUCCCUCCUAAGGAGAAGACUGCGGGUUCGAGUCCCGUAUGGAACG [U16A C66U],0.897
3,GUUCCGUUGGCGUAACGGUAACGGGUCUCGCUCCUUAGGAGAAGACUGCGGGUUCGAGUCCCGUAUGGAACG [U16C C24G C30G A36U C66U],≤ 0.5
4,GUUCCGUUGGCGUAAAGGUAACGCGACUCCCUCCUAAGGAGAAGACUGGGGGUUCGAGUCACGUACGGAACG [U16A U26A C49G C61A],0.586
5,GUUCCGUUGGCGUAACGGUAACGCGUCUCCCUCCUCAGGAGAAGACUGCGGGUUCGAGUCCCGUACGGAACG [U16C A36C],0.675
6,GUUCCGUUGGCGUAAAGGUAACGCGUCUCCCUCCUAAGGAGAAGACUGCGGGUUCGAGUCCCAUACGGAACG [U16A G63A],0.798
7,GUUCCGUUGGCGUAACGGUAACGCGUCUCCCUCCUAAGGAGAAGACUGCGGGUUCGAGUCCCGUACGGUACG [U16C A69U],0.998
8,GUUCCGUUGGCGUAACGGUUACGCAUCCCGCUCCUAAGGAGAAGACUGCGGGUUCGAGUCCCGUACGGAACG [U16C A20U G25A U28C C30G],≤ 0.5
9,GUUCCGUUGGCGUAAAAGUAAGGCGUCUCCCUCCUAAGGAGAAGACUGCGGGUUCGAGUCUCGUACGCAACG [U16A G17A C22G C61U G68C],0.659
10,GUUCCGUUGGCGUAAAGGUAACGCGUCUCGCUCCUAAGGAGAAGACUGCAGGUUCGAGUACCGUACGGAACG [U16A C30G G50A C60A],0.547
11,GUUCCGUUGGCGUAAAGGUAACGCGUCUCCCACCUAAGGCGAAGACUGCGGGAUCGAGUCCCGUACGGAACG [U16A U32A A40C U53A],0.551
12,GUUCCGUUGGCGUAACGGUAACGCGUCUCCCUCCUAAGGCGAAGACUGCGGGUUCGUGUCCCGUACGAAACG [U16C A40C A57U G68A],0.641
13,GUUCCGUUGGCGUAAAGGUAAUGCGUCUCCCUCCUAAGGAGAAGACUGCGGGUUAGAGUCCCGUACGGAACG [U16A C22U C55A],0.808
14,GUUCCGUUGGCGUAAAGCUAACGCGUCUCCUUCCUAAGGAGAAGACUGCGCGUUCGAGUCCCGUACGGAACG [U16A G18C C31U G51C],≤ 0.5
15,GUUCCGUUGGCGUAAAGGUAACGAGUCUCGCUCUUAAGGAGAAGACUGCGGGUUCCAGUCCCGUACGGAACG [U16A C24A C30G C34U G56C],0.634
16,GUUCCGUUGGCGUAAAGGUAACGCGUCUGCCACCUGAGGAGAAGACUGUGAGUUCGAGUCCCGUACGGAACG [U16A C29G U32A A36G C49U G51A],≤ 0.5
17,GUUCCGUUGGCGUAAAGGUAACGCGUCUCUCUCCUAAGGAGAAGACUGCGGGUUCGUGUCCCGUACGGAACG [U16A C30U A57U],≤ 0.5
18,GUUCCGUUGGCGUAAAGGUAAGGCGUCUCCCUCCUAAGGAGAAGACUGCGGGUUCGAGUCCCGUACGGUACG [U16A C22G A69U],0.791
19,GUUCCGUUGGCGUAACGGUAAUGCGUCUCCCUCCUAUGGAGAAGACUGCGGGUUCGAGUCCCGUACCGAACG [U16C C22U A37U G67C],≤ 0.5

row,Variant,yeast fitness
1,GUUCCGUUGGCGUAACGGUAGCGCGUCUCCCUCCUAAGGAGAAGACUGCGGGUUCGAGUCCCGUACGGAACG [U16C A21G],0.91
2,GUUCCGUUGGCGUAAAGGUAACGCGUCUCCCGCCUAAGGAGAAGACUGCGGGUUGGAGUCCCGUACGGAACG [U16A U32G C55G],≤ 0.5
3,GUUCCGUUGGCGUAACGGUAAAGCGUCUCUGUCCUAAGGAGAAGACUGCGGGUUCGAGUCCCGUACGGAACG [U16C C22A C30U C31G],≤ 0.5
4,GUUCCGUUGGCGUAAAGGUAACGCGUCUCCAUCGUAAGGAGAAGACUGCGGGUUCGAGUUCCGUACGUAACG [U16A C31A C34G C60U G68U],≤ 0.5
5,GUUCCGUUGGCGUAAAGGUAACGCGUCUCCCCCCUAUGGAGAAGACUGGGGGUUCGAGUCCCAUACGGAUCG [U16A U32C A37U C49G G63A A70U],≤ 0.5
6,GUUCCGUUGGCGUAAAGGUAAGGCGUCUCCCUCCUAAGGAGAAGACUACGGGUUCGAGUCCCGUACGGAACG [U16A C22G G48A],0.994
7,GUUCCGUUGGCGUAAAGGUAACGCGUCUCCCUCCUAAGGAGAAGACUGCGGGAUCGGGUCCCGUACGGAACG [U16A U53A A57G],≤ 0.5
8,GUUCCGUUGGCGUAACGGUUACGUGUCUCCCUCCUAAGGAGAAGACUGCGGGUUCGAGUCCCGUUCGGAACG [U16C A20U C24U A65U],≤ 0.5
9,GUUCCGUUGGCGUAAAGGUAACGCGUCUCCCUCCUAAGGAGAAGACUGCGGGUCCGAGUCCCGUACGGAACG [U16A U54C],0.849
10,GUUCCGUUGGCGUAAAGGUAACGCGUCUCCCUCCUAAGGAAAAGACUGCGGGUUCGAGUCCCGUACGGAUCG [U16A G41A A70U],0.666
11,GUUCCGUUGGCGUAAAGGUAACGAGUCUCCCUCCUAAGGAGAGGACUGCGGGUUCGAGUCCCGUACGAAACG [U16A C24A A43G G68A],≤ 0.5
12,GUUCCGUUGGCGUAAAGGUAACGCGUCUCCCUCCUAAGGAGAAGACUGCGGGUUUGCGUCCCGUACGGAACG [U16A C55U A57C],≤ 0.5
13,GUUCCGUUGGCGUAAAGGUAACGGGUCUCCCUCCUAAGGAGAAGACUGCGGGUUCGAGUCCCGUACGGAACG [U16A C24G],0.528
14,GUUCCGUUGGCGUAAAGGUAACGUGUCUCCCUUCUUAGGUGAAGACUGCGGGUUCCGGUCCCGUACGGCACG [U16A C24U C33U A36U A40U G56C A57G A69C],≤ 0.5
15,GUUCCGUUGGCGUAAAGGUAACGGGUCUCCCUCCUAAGGAGAAGACUGCGGGUUCGAGUAGCGUACGGAACG [U16A C24G C60A C61G],≤ 0.5
16,GUUCCGUUGGCGUAAAGGUAACGCGUCUCCCUCCCAAGGAGAAGGCUGCGGGUUCCAGUCCCGUACGGAACG [U16A U35C A45G G56C],0.602
17,GUUCCGUUGGCGUAAAGGUAACCCGUGUCCCUCAUAAGGAGAAAACUGCGGGUUCGAGUCCCGUACGGAACG [U16A G23C C27G C34A G44A],≤ 0.5
18,GUUCCGUUGGCGUAAAGGUAACGCGUCUCCCUCCUAAGGAGAAGACCGCGGGUUCGAGUCCCGUACGGAACG [U16A U47C],1.01
19,GUUCCGUUGGCGUAAAGGUAACGCGUCUGCCUCCUAAGGAGAAGACUGCGGGUUCGAGUCCCGUACGGAACG [U16A C29G],0.669
